{"source": "ChEMBL document CHEMBL4819122", "about": "“Novel 4-(piperazin-1-yl)quinolin-2(1H)-one bearing thiazoles with antiproliferative activity through VEGFR-2-TK inhibition” (Bioorg Med Chem, 2021)", "key": {"OVCAR-8": {"system": "OVCAR-8", "assay": "Cytotoxicity against human OVCAR-8 assessed as growth inhibition at 10 uM by NCI protocol relative to control", "type": "functional", "conditions": "read-out: GI", "method_in_brief": "(§1)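 Run by NCI as a single-dose screen at 10 μM across the sixty-cell-line panel, which covers nine human tumour tissue types. The read-out is percent growth inhibition of treated cells relative to untreated cells.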"}, "SK-MEL-5": {"system": "SK-MEL-5", "assay": "Cytotoxicity against human SK-MEL-5 assessed as growth inhibition at 10 uM by NCI protocol relative to control", "type": "functional", "conditions": "read-out: GI", "method_in_brief": "as §1"}, "T47D": {"system": "T47D", "assay": "Cytotoxicity against human T47D cells assessed as reduction in cell viability after 3 hrs by MTT assay"}, "DU-145": {"system": "DU-145", "assay": "Cytotoxicity against human DU-145 assessed as growth inhibition at 10 uM by NCI protocol relative to control", "type": "functional", "conditions": "read-out: GI", "method_in_brief": "as §1"}, "M14": {"system": "M14", "assay": "Cytotoxicity against human M14 assessed as growth inhibition at 10 uM by NCI protocol relative to control", "type": "functional", "conditions": "read-out: GI", "method_in_brief": "as §1"}, "K562": {"system": "K562", "assay": "Cytotoxicity against human K-562 assessed as growth inhibition at 10 uM by NCI protocol relative to control", "type": "functional", "conditions": "read-out: GI", "method_in_brief": "as §1"}, "OVCAR-4": {"system": "OVCAR-4", "assay": "Cytotoxicity against human OVCAR-4 assessed as growth inhibition at 10 uM by NCI protocol relative to control", "type": "functional", "conditions": "read-out: GI", "method_in_brief": "as §1"}, "SK-MEL-28": {"system": "SK-MEL-28", "assay": "Cytotoxicity against human SK-MEL-28 assessed as growth inhibition at 10 uM by NCI protocol relative to control", "type": "functional", "conditions": "read-out: GI", "method_in_brief": "as §1"}, "SF-295": {"system": "SF-295", "assay": "Cytotoxicity against human SF-295 assessed as growth inhibition at 10 uM by NCI protocol relative to control", "type": "functional", "conditions": "read-out: GI", "method_in_brief": "as §1"}, "NCI-H460": {"system": "NCI-H460", "assay": "Cytotoxicity against human NCI-H460 assessed as growth inhibition at 10 uM by NCI protocol relative to control", "type": "functional", "conditions": "read-out: GI", "method_in_brief": "as §1"}, "A549": {"system": "A549", "assay": "Cytotoxicity against human A549 assessed as growth inhibition at 10 uM by NCI protocol relative to control", "type": "functional", "conditions": "read-out: GI", "method_in_brief": "as §1"}, "SW-620": {"system": "SW-620", "assay": "Cytotoxicity against human SW-620 assessed as growth inhibition at 10 uM by NCI protocol relative to control", "type": "functional", "conditions": "read-out: GI", "method_in_brief": "(§2)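 Run by the NCI under its standard protocol: one dose of 10 μM against a sixty-line panel from nine human tumour tissues. Result given as percent growth inhibition of treated cells relative to untreated cells.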"}, "MCF7": {"system": "MCF7", "assay": "Cytotoxicity against human MCF7 assessed as growth inhibition at 10 uM by NCI protocol relative to control", "type": "functional", "conditions": "read-out: GI", "method_in_brief": "as §1"}, "HOP-92": {"system": "HOP-92", "assay": "Cytotoxicity against human HOP-92 assessed as growth inhibition at 10 uM by NCI protocol relative to control", "type": "functional", "conditions": "read-out: GI", "method_in_brief": "as §1"}, "MDA-MB-468": {"system": "MDA-MB-468", "assay": "Cytotoxicity against human MDA-MB-468 assessed as growth inhibition at 10 uM by NCI protocol relative to control", "type": "functional", "conditions": "read-out: GI", "method_in_brief": "as §1"}, "NCI/ADR-RES": {"system": "NCI/ADR-RES", "assay": "Cytotoxicity against human NCl/ADR-RES assessed as growth inhibition at 10 uM by NCI protocol relative to control", "type": "functional", "conditions": "read-out: GI", "method_in_brief": "as §1"}, "Hs-578T": {"system": "Hs-578T", "assay": "Cytotoxicity against human HS 578T assessed as growth inhibition at 10 uM by NCI protocol relative to control", "type": "functional", "conditions": "read-out: GI", "method_in_brief": "as §1"}, "SF-539": {"system": "SF-539", "assay": "Cytotoxicity against human […] assessed as growth inhibition at 10 uM by NCI protocol relative to control", "type": "functional", "conditions": "read-out: GI", "method_in_brief": "as §1"}, "TK-10": {"system": "TK-10", "assay": "Cytotoxicity against human TK-10 assessed as growth inhibition at 10 uM by NCI protocol relative to control", "type": "functional", "conditions": "read-out: GI", "method_in_brief": "as §2"}, "ACHN": {"system": "ACHN", "assay": "Cytotoxicity against human ACHN assessed as growth inhibition at 10 uM by NCI protocol relative to control", "type": "functional", "conditions": "read-out: GI", "method_in_brief": "as §1"}, "CCRF-CEM": {"system": "CCRF-CEM", "assay": "Cytotoxicity against human CCRF-CEM assessed as growth inhibition at 10 uM by NCI protocol relative to control", "type": "functional", "conditions": "read-out: GI", "method_in_brief": "as §1"}, "HL-60": {"system": "HL-60", "assay": "Cytotoxicity against human HL60 assessed as growth inhibition at 10 uM by NCI protocol relative to control", "type": "functional", "conditions": "read-out: GI", "method_in_brief": "as §1"}, "SR": {"system": "SR", "assay": "Cytotoxicity against human SR assessed as growth inhibition at 10 uM by NCI protocol relative to control", "type": "functional", "conditions": "read-out: GI", "method_in_brief": "as §2"}, "HCT-15": {"system": "HCT-15", "assay": "Cytotoxicity against human HCT-15 assessed as growth inhibition at 10 uM by NCI protocol relative to control", "type": "functional", "conditions": "read-out: GI", "method_in_brief": "as §1"}, "RXF 393": {"system": "RXF 393", "assay": "Cytotoxicity against human RXF 393 assessed as growth inhibition at 10 uM by NCI protocol relative to control", "type": "functional", "conditions": "read-out: GI", "method_in_brief": "as §1"}, "MOLT-4": {"system": "MOLT-4", "assay": "Cytotoxicity against human MOLT-4 assessed as growth inhibition at 10 uM by NCI protocol relative to control", "type": "functional", "conditions": "read-out: GI", "method_in_brief": "as §1"}}, "data": [{"smiles": "COc1ccc(-c2csc(NC(=O)CN3CCN(c4cc(=O)[nH]c5ccc(F)cc45)CC3)n2)cc1", "values": [{"measurement": "inhibition of growth at 10 µM", "setting": "OVCAR-8", "value": 17.2, "unit": "%"}, {"measurement": "inhibition of growth at 10 µM", "setting": "SK-MEL-5", "value": 25.4, "unit": "%"}, {"measurement": "IC50", "setting": "T47D", "value": 16.9, "unit": "µM"}, {"measurement": "inhibition of growth at 10 µM", "setting": "DU-145", "value": 40, "unit": "%"}, {"measurement": "inhibition of growth at 10 µM", "setting": "M14", "value": 19.2, "unit": "%"}, {"measurement": "inhibition of growth at 10 µM", "setting": "K562", "value": 30.1, "unit": "%"}, {"measurement": "inhibition of growth at 10 µM", "setting": "OVCAR-4", "value": 25.1, "unit": "%"}, {"measurement": "inhibition of growth at 10 µM", "setting": "SK-MEL-28", "value": 13.7, "unit": "%"}, {"measurement": "inhibition of growth at 10 µM", "setting": "SF-295", "value": 17.5, "unit": "%"}, {"measurement": "inhibition of growth at 10 µM", "setting": "NCI-H460", "value": 12.5, "unit": "%"}, {"measurement": "inhibition of growth at 10 µM", "setting": "A549", "value": 29.5, "unit": "%"}, {"measurement": "inhibition of growth at 10 µM", "setting": "SW-620", "value": 34.6, "unit": "%"}, {"measurement": "inhibition of growth at 10 µM", "setting": "MCF7", "value": 28.4, "unit": "%"}, {"measurement": "inhibition of growth at 10 µM", "setting": "HOP-92", "value": 25.4, "unit": "%"}, {"measurement": "inhibition of growth at 10 µM", "setting": "MDA-MB-468", "value": 32, "unit": "%"}, {"measurement": "inhibition of growth at 10 µM", "setting": "NCI/ADR-RES", "value": 20.5, "unit": "%"}, {"measurement": "inhibition of growth at 10 µM", "setting": "Hs-578T", "value": 32.9, "unit": "%"}, {"measurement": "inhibition of growth at 10 µM", "setting": "SF-539", "value": 30.5, "unit": "%"}, {"measurement": "inhibition of growth at 10 µM", "setting": "TK-10", "value": 31.8, "unit": "%"}, {"measurement": "inhibition of growth at 10 µM", "setting": "ACHN", "value": 27.7, "unit": "%"}, {"measurement": "inhibition of growth at 10 µM", "setting": "CCRF-CEM", "value": 29.8, "unit": "%"}, {"measurement": "inhibition of growth at 10 µM", "setting": "HL-60", "value": 23.5, "unit": "%"}, {"measurement": "inhibition of growth at 10 µM", "setting": "SR", "value": 34.7, "unit": "%"}, {"measurement": "inhibition of growth at 10 µM", "setting": "HCT-15", "value": 26.6, "unit": "%"}, {"measurement": "inhibition of growth at 10 µM", "setting": "RXF 393", "value": 20.3, "unit": "%"}, {"measurement": "inhibition of growth at 10 µM", "setting": "MOLT-4", "value": 46.7, "unit": "%"}]}]}
